Source: ChEMBL document CHEMBL1138477, “8-(4-Methoxyphenyl)pyrazolo[1,5-a]-1,3,5-triazines: selective and centrally active corticotropin-releasing factor receptor-1 (CRF1) antagonists” (J Med Chem, 2009)
Active and inactive are the calls of the source. The calls are words filed in the database; no cut-off is given here.

Columns and labels:
[1] = target: T1, Corticotropin-releasing factor receptor 1 (Rattus norvegicus, UniProt P35353); assay: Displacement of [125I]Tyr0-ovine CRF from CRF1 receptor in rat cortical membrane by gamma counting; type: cell membranes
T1 sequence (P35353 whole entry): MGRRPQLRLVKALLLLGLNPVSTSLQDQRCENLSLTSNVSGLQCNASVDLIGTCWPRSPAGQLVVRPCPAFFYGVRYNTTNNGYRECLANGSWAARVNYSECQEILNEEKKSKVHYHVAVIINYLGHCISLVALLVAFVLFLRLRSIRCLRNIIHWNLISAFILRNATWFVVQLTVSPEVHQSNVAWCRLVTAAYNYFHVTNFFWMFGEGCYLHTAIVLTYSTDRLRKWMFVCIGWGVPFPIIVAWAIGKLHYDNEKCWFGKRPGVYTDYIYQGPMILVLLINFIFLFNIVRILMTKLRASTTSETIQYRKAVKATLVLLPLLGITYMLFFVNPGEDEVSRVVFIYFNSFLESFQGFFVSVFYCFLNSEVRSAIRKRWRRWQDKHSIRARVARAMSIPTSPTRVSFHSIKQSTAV
Procedure, shortened: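 Inhibition of 125I-Tyr0-ovine-CRF binding to rat cortical membranes measured across dilutions of test drug; IC50 derived by iterative curve fitting.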

[2] = tested on: Canis familiaris; assay: Ex vivo displacement of [125I]Tyr0-ovine CRF from CRF1 receptor in dog at 5 mg/kg, po measured in plasma after 2 hrs; type: functional; details: Canis lupus familiaris
Procedure, shortened: (§1)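 Beagle dogs given 5 mg/kg po (free base), in Labrafil or Tween-80/0.5% methylcellulose 1:99; plasma drawn 2 and 10 h postdose, diluted 10-fold in binding buffer, and tested for inhibition of 125I-Tyr0-ovine-CRF binding to rat receptors; mean ± SD, n = 3.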

[3] = tested on: Canis familiaris; assay: Ex vivo displacement of [125I]Tyr0-ovine CRF from CRF1 receptor in dog at 5 mg/kg, po measured in plasma after 10 hrs; type: functional; details: Canis lupus familiaris; procedure, shortened: as §1
[4] = target: T2, Alpha-1B adrenergic receptor (Homo sapiens, UniProt P35368); assay: Binding affinity to adrenergic alpha-1b receptor
T2 sequence (P35368 whole entry): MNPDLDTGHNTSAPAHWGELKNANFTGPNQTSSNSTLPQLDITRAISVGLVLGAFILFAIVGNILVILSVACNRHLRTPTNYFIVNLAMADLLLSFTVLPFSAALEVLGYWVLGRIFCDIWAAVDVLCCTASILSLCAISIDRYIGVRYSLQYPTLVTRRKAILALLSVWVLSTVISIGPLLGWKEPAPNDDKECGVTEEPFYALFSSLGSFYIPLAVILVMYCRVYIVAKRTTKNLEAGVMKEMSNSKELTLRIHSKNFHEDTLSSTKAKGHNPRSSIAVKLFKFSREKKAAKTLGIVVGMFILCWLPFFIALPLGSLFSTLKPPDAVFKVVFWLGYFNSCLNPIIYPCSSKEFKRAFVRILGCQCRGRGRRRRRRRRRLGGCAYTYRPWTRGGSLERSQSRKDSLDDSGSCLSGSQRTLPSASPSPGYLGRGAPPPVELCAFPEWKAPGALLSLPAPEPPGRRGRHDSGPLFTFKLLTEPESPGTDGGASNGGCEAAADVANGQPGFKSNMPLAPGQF

[5] = target: T3, Alpha-2B adrenergic receptor (Homo sapiens, UniProt P18089); assay: Binding affinity to adrenergic alpha2b receptor
T3 sequence (P18089 whole entry): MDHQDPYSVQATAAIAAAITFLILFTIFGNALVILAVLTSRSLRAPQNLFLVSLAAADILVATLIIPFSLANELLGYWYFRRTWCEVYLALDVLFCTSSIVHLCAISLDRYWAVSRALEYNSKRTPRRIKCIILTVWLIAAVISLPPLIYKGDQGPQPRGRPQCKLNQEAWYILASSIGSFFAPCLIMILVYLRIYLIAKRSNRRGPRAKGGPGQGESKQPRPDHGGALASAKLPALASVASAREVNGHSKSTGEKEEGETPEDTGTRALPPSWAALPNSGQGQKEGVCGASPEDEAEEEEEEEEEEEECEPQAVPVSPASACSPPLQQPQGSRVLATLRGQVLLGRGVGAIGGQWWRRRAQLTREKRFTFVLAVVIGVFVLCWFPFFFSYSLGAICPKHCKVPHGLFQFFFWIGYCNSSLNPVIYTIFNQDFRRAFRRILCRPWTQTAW

[6] = target: T4, Alpha-2C adrenergic receptor (Homo sapiens, UniProt P18825); assay: Binding affinity to adrenergic alpha2c receptor
T4 sequence (P18825 whole entry): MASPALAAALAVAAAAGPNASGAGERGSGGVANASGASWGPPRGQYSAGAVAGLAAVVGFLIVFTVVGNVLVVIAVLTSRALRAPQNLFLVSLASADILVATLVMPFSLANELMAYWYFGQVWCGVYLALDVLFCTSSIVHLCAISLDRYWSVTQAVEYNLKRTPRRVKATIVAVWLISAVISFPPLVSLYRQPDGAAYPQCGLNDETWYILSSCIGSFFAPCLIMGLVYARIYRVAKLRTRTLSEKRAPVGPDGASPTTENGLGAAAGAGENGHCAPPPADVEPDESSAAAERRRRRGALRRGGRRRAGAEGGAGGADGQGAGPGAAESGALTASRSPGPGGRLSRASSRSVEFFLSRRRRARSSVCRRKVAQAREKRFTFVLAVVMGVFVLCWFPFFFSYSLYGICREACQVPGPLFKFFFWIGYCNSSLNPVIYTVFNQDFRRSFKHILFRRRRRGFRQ

[7] = target: D(1A) dopamine receptor (Homo sapiens, UniProt P21728); assay: Binding affinity to dopamine D1 receptor
Sequence of D(1A) dopamine receptor (P21728 whole entry): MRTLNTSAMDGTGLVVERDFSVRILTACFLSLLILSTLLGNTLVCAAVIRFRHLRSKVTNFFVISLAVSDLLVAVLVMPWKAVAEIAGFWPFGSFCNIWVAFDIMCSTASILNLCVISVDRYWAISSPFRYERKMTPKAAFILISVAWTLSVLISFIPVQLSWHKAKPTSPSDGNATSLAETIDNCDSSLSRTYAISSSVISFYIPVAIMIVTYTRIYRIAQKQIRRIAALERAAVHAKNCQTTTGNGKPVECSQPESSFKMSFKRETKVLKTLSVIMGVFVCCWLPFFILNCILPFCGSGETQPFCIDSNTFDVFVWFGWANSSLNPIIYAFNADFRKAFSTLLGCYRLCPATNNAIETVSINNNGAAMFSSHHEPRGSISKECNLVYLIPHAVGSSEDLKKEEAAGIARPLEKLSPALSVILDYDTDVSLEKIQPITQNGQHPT

[8] = target: D(2) dopamine receptor (Homo sapiens, UniProt P14416); assay: Binding affinity to dopamine D2 receptor
Sequence of D(2) dopamine receptor (P14416 whole entry): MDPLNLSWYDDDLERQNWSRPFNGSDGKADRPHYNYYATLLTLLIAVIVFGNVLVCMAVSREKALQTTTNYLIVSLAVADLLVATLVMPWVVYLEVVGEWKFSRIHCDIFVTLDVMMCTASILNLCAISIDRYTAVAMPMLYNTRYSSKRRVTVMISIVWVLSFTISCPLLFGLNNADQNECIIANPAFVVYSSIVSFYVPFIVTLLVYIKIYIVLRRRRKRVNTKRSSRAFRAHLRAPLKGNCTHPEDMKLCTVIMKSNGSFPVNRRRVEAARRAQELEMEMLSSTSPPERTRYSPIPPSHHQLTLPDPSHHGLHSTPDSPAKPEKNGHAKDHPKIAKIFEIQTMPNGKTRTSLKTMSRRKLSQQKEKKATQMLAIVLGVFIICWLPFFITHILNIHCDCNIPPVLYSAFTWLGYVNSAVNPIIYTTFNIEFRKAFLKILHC

[9] = Binding affinity to serotonin receptor
[10] = Binding affinity to L-type calcium channel
[11] = Binding affinity to N-type calcium channel
[12] = target: T5, Corticotropin-releasing factor receptor 2 (Homo sapiens) (UniProt Q13324); assay: Agonist activity at human cloned CRF2alpha receptor expressed in HEK293 cells; type: functional, cell-based
T5 sequence (whole entry): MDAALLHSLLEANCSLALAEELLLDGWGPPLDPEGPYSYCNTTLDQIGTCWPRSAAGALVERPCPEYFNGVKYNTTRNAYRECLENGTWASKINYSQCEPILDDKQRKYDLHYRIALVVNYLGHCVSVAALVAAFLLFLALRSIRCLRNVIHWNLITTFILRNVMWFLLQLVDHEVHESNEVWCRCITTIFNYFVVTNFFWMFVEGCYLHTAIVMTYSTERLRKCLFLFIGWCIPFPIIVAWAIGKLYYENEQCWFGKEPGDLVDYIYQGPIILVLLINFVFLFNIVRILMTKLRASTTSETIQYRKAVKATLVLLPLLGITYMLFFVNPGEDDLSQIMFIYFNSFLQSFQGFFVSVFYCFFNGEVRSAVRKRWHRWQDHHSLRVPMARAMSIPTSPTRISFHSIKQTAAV

COCCN(CCOC)c1nc(C)nc2c(-c3cc(C)c(OC)cc3C)c(C)nn12
IC50 [1]: 1.98 nM
inhibition in vivo at 5 mg/kg [2]: 84%
inhibition in vivo at 5 mg/kg [3]: 44%
IC50 [4]: > 1000 nM
IC50 [5]: > 1000 nM
IC50 [6]: > 1000 nM
IC50 [7]: > 1000 nM
IC50 [8]: > 1000 nM
IC50 [9]: > 1000 nM
IC50 [10]: > 1000 nM
IC50 [11]: > 1000 nM
Activity [12]: inactive

COCCN(CCOC)c1nc(C)nc2c(-c3ccc(OC)cc3C)c(C)nn12
IC50 [1]: 4.2 nM
inhibition in vivo at 5 mg/kg [2]: 75%
inhibition in vivo at 5 mg/kg [3]: 37%
IC50 [4]: > 1000 nM
IC50 [5]: > 1000 nM
IC50 [6]: > 1000 nM
IC50 [7]: > 1000 nM
IC50 [8]: > 1000 nM
IC50 [9]: > 1000 nM
IC50 [10]: > 1000 nM
IC50 [11]: > 1000 nM
Activity [12]: inactive

CCC(CC)Nc1nc(C)nc2c(-c3cc(F)c(OC)cc3Cl)c(C)nn12
IC50 [1]: 1 nM
inhibition in vivo at 5 mg/kg [2]: 97%
inhibition in vivo at 5 mg/kg [3]: 66%
IC50 [4]: > 1000 nM
IC50 [5]: > 1000 nM
IC50 [6]: > 1000 nM
IC50 [7]: > 1000 nM
IC50 [8]: > 1000 nM
IC50 [9]: > 1000 nM
IC50 [10]: > 1000 nM
IC50 [11]: > 1000 nM
Activity [12]: inactive

CC[C@@H](C)Nc1nc(C)nc2c(-c3c(C)cc(OC)cc3OC)c(C)nn12
IC50 [1]: 4.4 nM
inhibition in vivo at 5 mg/kg [2]: 72%
inhibition in vivo at 5 mg/kg [3]: 83%
IC50 [4]: > 1000 nM
IC50 [5]: > 1000 nM
IC50 [6]: > 1000 nM
IC50 [7]: > 1000 nM
IC50 [8]: > 1000 nM
IC50 [9]: > 1000 nM
IC50 [10]: > 1000 nM
IC50 [11]: > 1000 nM
Activity [12]: inactive
